This is a sample that favours compounds with a hit; in the whole collection about 4.1% have one here.
KCNQ1 pot – human KCNQ1 channel potentiation or activation. AID 2648. B-score at 10 µM. P51787. CHO-K1 KCNQ1, thallium flux FluxOR fluorescence; active compounds read high. 0.35% of 310,000 active;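 active means fluorescence ratio B-score, a plate-corrected score, at least three library SD, with initial intensity B-score within 5 SD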
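System: CHO-K1 cells stably expressing KCNQ1 / Medium: assay buffer for compound exposure, DMSO matched across wells / Reagent: thallium- and potassium-containing depolarizing buffer / Compound: one concentration, matched DMSO / Incubation: 20 min compound pretreatment at room temperature / Measured by: kinetic FluxOR fluorescence, 10 s baseline plus 110 s post-stimulus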
hERG protect – shields human hERG channel from block by proarrhythmic agents | CHO-hERG, FluxOR thallium flux, dofetilide IC70 present | 0.51% of 310,000 active | activation (rescue from dofetilide block), less the hit threshold, % at 10 µM | Q12809 | AID 1511;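 active means activation above the mean of controls blocked by dofetilide plus 5 SD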;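 further: thallium influx through hERG after potassium depolarization seen as dye fluorescence rise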
KCNQ1 block – human KCNQ1 channel inhibition | CHO-K1 KCNQ1, FluxOR thallium flux fluorescence; active compounds read high | B-score at 10 µM | 1.3% of 310,000 active | P51787;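 active means compounds whose thallium flux B-score, printed positive for inhibition, exceeds three library SD while starting fluorescence stays within three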;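 further: channel opened by potassium depolarization with thallium stimulus after 20 min compound exposure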
KCC2 mod – KCC2 (human) Cl- transport modulation | Q9H2X9 | KCC2 cells, thallium flux FluoZin-2 fluorescence | B-score of Tl+ flux slope (higher = more flux/activation; lower = inhibition) at 10 µM | 2.2% of 190,000 active | AID 1456;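 active means thallium flux slope and its plate-corrected score both differing from the plate sample mean at a set confidence after two filtering rounds, in either direction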;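 further: slope of fluorescence scaled to starting intensity during 10 to 20 s after thallium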
KCNK9 block – blocks the human KCNK9 two-pore domain potassium channel; B-score at 10 µM; 1.2% of 310,000 active; Q9NPC2; HEK293 KCNK9, FluxOR thallium flux fluorescence; active compounds read low;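 active means ratio B-score over 3 SD below the library mean, with starting fluorescence within 5 SD of its mean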;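 further: negative B-score means less thallium flux so channel inhibition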
Target sequence (Q9NPC2 whole entry, looked up, the tested form may be a part): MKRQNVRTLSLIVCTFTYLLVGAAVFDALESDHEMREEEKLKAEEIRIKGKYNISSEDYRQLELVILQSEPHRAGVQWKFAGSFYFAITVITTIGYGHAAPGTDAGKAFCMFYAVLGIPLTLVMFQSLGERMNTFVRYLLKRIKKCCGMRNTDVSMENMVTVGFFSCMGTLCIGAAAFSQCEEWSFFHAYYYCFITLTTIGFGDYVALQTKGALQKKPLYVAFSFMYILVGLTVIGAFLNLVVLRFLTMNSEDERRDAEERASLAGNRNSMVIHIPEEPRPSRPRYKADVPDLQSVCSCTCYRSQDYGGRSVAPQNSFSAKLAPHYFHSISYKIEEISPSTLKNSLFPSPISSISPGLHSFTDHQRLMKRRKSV
KCNK3 inh – human KCNK3 channel inhibition, primary screen; B-score at 10 µM; 0.84% of 340,000 active; CHO-KCNK3 thallium flux, FluxOR fluorescence; active compounds read low; O14649;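 active means B-score under library mean minus 4 SD, starting fluorescence ratio at most library mean plus 5 SD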;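 further: more negative B-score means stronger inhibition of thallium flux through KCNK3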
KCNK9 inh conf – human KCNK9 inhibitor confirmation; AID 492992; shares compounds with KCNK9 block; 43% of 4,900 active; inhibition, % at 10 µM; HEK293 KCNK9 cells, FluxOR thallium flux fluorescence;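 active means thallium signal inhibited by more than 5 SD of the compound-free buffer control wells, on both duplicate plates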;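 further: 0% = assay buffer control wells without compound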
Kir21 sel – selectivity of KCNK9 modulators against mouse Kir2.1 | inhibition, % at 10 µM | 4% of 4,900 active | shares compounds with KCNK9 block | Kir2.1 cells, FluxOR thallium flux fluorescence;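 active means thallium signal drop more than 5 SD beyond the mean of the no-compound control wells, seen in both duplicate plates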;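 further: signal is fluorescence rise after thallium addition divided by baseline fluorescence; plate controls were assay buffer only for no effect and full block by chlorpromazine control for full effect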
KCNK9 uninduced – second counter-screen for KCNK9 modulators: effect in non-induced cells | shares compounds with KCNK9 block | non-induced KCNK9-HEK293, FluxOR thallium flux | inhibition, % at 10 µM | 40% of 4,900 active;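 active means thallium signal drop beyond 5 SD of the untreated control mean, on both duplicate plates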;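 further: plate controls were buffer only IC0 wells for no effect and SID17386958 at its maximal inhibitory level for full effect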
KCNK3 confirm – confirmation of human KCNK3 two-pore domain potassium channel inhibitors; shares compounds with KCNK3 inh; CHO-KCNK3 thallium flux, FluxOR fluorescence; 0% buffer, 100% carvedilol maximal block; ratio percent of control, % at 10 µM; 99% of 2,400 active;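 active means ratio percent of control, averaged over triplicates, above buffer control mean plus 5 SD, cut at about 64% in these data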;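 further: ratio is the fluorescence rise from min to max over baseline after thallium stimulus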
KCNK3 noninduced – activity in cells without induced KCNK3 expression | shares compounds with KCNK3 inh | non-induced KCNK3 parental cells, FluxOR thallium flux; active compounds read low | thallium flux ratio (lower = more inhibition) at 10 µM | 40% of 2,400 active;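 active means thallium flux ratio, averaged over three wells, more than 5 SD below the buffer control mean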;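 further: host cells are CHO cells without KCNK3 induction; ratio is peak minus trough fluorescence over baseline then normalized to buffer controls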
* marks the source's active call; other numbers are inactive results; i = inactive; x = not tested or not shown.

SMILES | KCNQ1 pot | hERG protect | KCNQ1 block | KCC2 mod | KCNK9 block | KCNK3 inh | KCNK9 inh conf | Kir21 sel | KCNK9 uninduced | KCNK3 confirm | KCNK3 noninduced
O=C(Nc1ccc(F)c(Cl)c1)c1ccccc1NC(=O)C1CCCCC1C(=O)O (stereo not drawn) | x | x | x | x | x | i | x | x | x | x | x
CCN(CC(=O)Nc1c(F)cccc1F)C(=O)c1ccc(S(=O)(=O)N(CC)c2ccccc2)cc1 | x | x | x | x | x | i | x | x | x | x | x
Cc1ccc(COn2c(-c3ccc(Cl)cc3Cl)nc3ncccc32)cc1 | i | -15 | i | -1.3 | -11* | -9.6* | 56%* | i | 42%* | 120* | 0.15*
COc1ccc(C(=O)C2CCCN(C(=O)C3=CCCC3)C2)c(C)c1 (stereo not drawn) | i | -14 | i | 1.6 | i | i | i | i | i | x | x
CCCCOc1ccccc1C1NC(=O)CCC1[N+](=O)[O-] (stereo not drawn) | i | -4 | i | x | i | i | x | x | x | x | x
O=C(N/N=C/c1cccnc1)c1ccccc1OCc1ccc(Br)cc1 | i | -14 | i | -2.4 | -11* | -11* | 30%* | i | i | 115* | 0.16*
COc1ccc(NC(=O)c2sccc2SCc2cccc(C(F)(F)F)c2)cc1 | i | -5 | i | -0.72 | -16* | -9.1* | 54%* | 34%* | 40%* | 118* | i
CS(=O)(=O)c1ccc2nc(NC(=O)c3ccco3)sc2c1 | i | -16 | i | 1.2 | i | i | x | x | x | x | x
CCc1ccc(S(=O)(=O)N/N=C\c2ccc3c(c2)OCO3)cc1 | i | -7 | i | x | i | i | x | x | x | x | x
COC(=O)c1ccc(S(=O)(=O)c2ccc(Cl)cc2)c(N)c1 | i | -6 | i | x | i | i | x | x | x | x | x
Cc1ccc(S(=O)(=O)N2CCCC2)cc1C(=O)NCc1ccccc1CN1CCCC1 | x | x | x | x | x | i | x | x | x | x | x
Cc1sc2nc(C3CC3)nc(N3CCN(C(=O)c4ccccc4F)CC3)c2c1C | i | -5 | i | x | -13* | -12* | i | i | 28%* | 114* | 0.14*
Cc1ccc2oc(C(=O)N(Cc3ccc(N(C)C)cc3)CC3CCCO3)c(C)c2c1 (stereo not drawn) | i | -10 | i | x | i | i | i | i | i | x | x
COC(=O)c1c(NC(=O)Cn2nc(C(F)F)cc2C(F)F)sc(C)c1C | i | -6 | i | -1.3 | i | i | x | x | x | x | x
O=C(CSc1ccccc1C(=O)O)NCc1ccccc1 | i | -3 | i | 0.51 | i | i | x | x | x | x | x
O=C(c1ccccc1)c1cccc(NC(=O)c2ccc(Br)o2)c1 | i | -6 | i | x | -9.2* | -9.7* | i | i | i | 106* | i
O=C(Nc1cccc(NC(=O)c2ccco2)c1)c1cccc(Br)c1 | i | -9 | i | x | -10* | -13* | 59%* | i | i | 100* | i
COC(=O)CSc1nc(N2CCCCC2)c2c(c1C#N)CCCC2 | i | 4 | i | -0.85 | -10* | -11* | 38%* | i | 35%* | 104* | i
CN1\C(=C/C=C/C=C/C=[N+](C)C)C(C)(C)c2ccccc21 | i | -53 | 16* | x | -8.3* | -13* | 58%* | 76%* | 58%* | 155* | 0.085*
Cc1cc(C)cc(NC(=O)c2ccc(Cn3nc(C)c(Cl)c3C)o2)c1 | i | -13 | i | -1.1 | -10* | -9.4* | i | i | i | 137* | 0.12*
Cc1ccc(NC(=O)c2cccc3c2C(=O)N(C2CCCCC2)C3)cc1 | i | -10 | i | x | -9.6* | -9.4* | 32%* | i | 26%* | 117* | i
CC(=O)OC1CC(C)(C)N(OC(=O)CCCN2C(=O)c3ccccc3C2=O)C(C)(C)C1 | i | -6 | i | 0.13 | i | i | i | i | i | x | x
CC1(C)Cc2cccc(C(=O)Nc3ccc(Cl)cc3)c2O1 | i | -10 | i | -1.1 | -11* | -12* | 46%* | i | i | 89* | 0.16*
CSc1nc(Oc2ccc3ccccc3c2)c2sccc2n1 | i | -5 | i | x | -10* | -9* | 41%* | i | 32%* | 98* | i
COc1cccc(-c2nn(C)c3sc(C(=O)NCc4ccc5c(c4)OCO5)cc23)c1 | i | -18 | i | -0.049 | -13* | -11* | 58%* | i | 24%* | 99* | i
SMILES | KCNQ1 pot | hERG protect | KCNQ1 block | KCC2 mod | KCNK9 block | KCNK3 inh | KCNK9 inh conf | Kir21 sel | KCNK9 uninduced | KCNK3 confirm | KCNK3 noninduced
O=c1ccc2ccc(OCCOc3cccc(Cl)c3)cc2o1 | i | -16 | i | x | -9.5* | i | 32%* | i | 42%* | 100* | i
COc1cccc2[nH]c3c(N4CCC5(CC4)OCCO5)ncnc3c12 | i | -9 | i | 0.49 | i | i | x | x | x | x | x
COc1cccc(CNC(=O)CCS(=O)(=O)c2cccc3nsnc23)c1 | i | -3 | i | x | i | i | x | x | x | x | x
CCN(CCCNC(=O)Cn1ncc2c([nH]c3ccc(C)cc32)c1=O)Cc1ccccc1 | i | -8 | i | x | i | i | x | x | x | x | x
COc1ccc(-c2csc(NC(=O)C3COc4ccccc4O3)n2)cc1OC (stereo not drawn) | i | -16 | i | -1.4 | -16* | -10* | 64%* | i | i | x | x
CCOC(=O)C1CCN(c2nc(-c3ccc(C)cc3)nc3ccccc23)CC1 | i | -15 | i | 0.85 | -8.2* | -9.2* | 48%* | i | 30%* | 108* | i
CC(C)(C)c1ccc(C(=O)Nc2ccc(C(=O)NCc3cccnc3)cc2)cc1 | i | -5 | i | x | i | i | x | x | x | x | x
COc1ccccc1C(=O)Nc1ccc(S(=O)(=O)N(C)c2ccccc2)cc1 | i | -2 | i | x | -9.1* | -9.3* | 48%* | i | i | 106* | i
COC(=O)c1ccccc1NC(=O)C1CCN(C(=O)c2ccc(OC)cc2)CC1 | i | -7 | i | -0.12 | i | i | i | i | i | x | x
O=C(c1ccco1)N1CCN(c2nc(C3CC3)nc3sc4c(c23)CCCC4)CC1 | i | -18 | i | -3 | -19* | -8.7* | 66%* | i | 28%* | 117* | 0.13*

Bioassay records: PubChem, several laboratories
